# Results from different studies.
SMILES,assay,test system,setting,endpoint,value
CC[C@H](C)CCCCC(=O)N[C@@H](CCN)C(=O)N[C@H](C(=O)N[C@@H](CCN)C(=O)N[C@H]1CCNC(=O)[C@H]([C@@H](C)O)NC(=O)[C@H](CCN)NC(=O)[C@H](CCN)NC(=O)[C@H](CC(C)C)NC(=O)[C@@H](CC(C)C)NC(=O)[C@H](CCN)NC1=O)[C@@H](C)O,,"male Sprague-Dawley rat, plasma","intravenous, 5 mg/kg",C0,15400 ng/mL
CC(=O)c1c(C)c2cnc(Nc3ccc(C4CCN(CCS(C)(=O)=O)CC4)cn3)nc2n(C2CCCC2)c1=O,metabolic stability,"mouse, liver microsomes",,half-life,72.2 min
CN1CCC[C@H]1c1cccnc1,,"rat, plasma","intravenous, 0.1 mg/kg",half-life,68 min
O=c1c2cc(Cl)c(CO)cc2[nH]c(=S)n1Cc1cncnc1,metabolic stability,"mouse, liver microsomes","1 µM, pH 7.4",half-life,57.9 min
Cc1ccc2cc(N3CCC4(O)C(=O)c5cc(C)c(C)cc5N=C34)ccc2n1 (stereo not shown),,"rat, plasma","intravenous, 2 mg/kg",half-life,186 min
C#Cc1nc(C(=O)N2CCC(NC(=O)c3cnc(-c4ccccc4)s3)(c3nc4ccccc4n3C)CC2)cs1,metabolic stability,"mouse, liver microsomes",,half-life,~20 min
Cc1[nH]c(C)c(S(=O)(=O)Nc2ccc(S(=O)(=O)F)c(Cl)c2)c1C(=O)N1CCC(F)(F)C1,metabolic stability,"mouse, liver microsomes",,half-life,32 min
CC(C)CC(=O)OC[C@H]1O[C@@](C#N)(c2ccc3c(N)ncnn23)[C@H](O)[C@@H]1O,metabolic stability,"mouse, hepatocytes",5 µM,half-life,< 4.36 min
Cc1[nH]c(C)c(S(=O)(=O)Nc2ccc(S(F)(F)(F)(F)F)cc2)c1C(=O)N1CCC(F)(F)C1,metabolic stability,"mouse, liver microsomes",,half-life,20 min
Cl.Cn1c(=O)n(CCCCN2CCC3(CC2)OCc2ccccc23)c2ccccc21,,"male Sprague-Dawley rat, plasma","intravenous, 10 mg/kg",half-life,216 min
